# Shown are actives, neighbours in structure and some others; about 2.6% of the full set was active somewhere.
# GSTO1 inh: counter-screen for RBBP9 inhibitors: inhibitors of human GSTO1; P78417; recombinant GSTO1, activity-based probe fluorescence polarization; inhibition, % at 5.96 µM; 1.1% of 300,000 active;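 active = inhibition above the campaign mean inhibition plus 3 SD, cut at about 35% in these data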;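 note: 0% = GSTO1-1 with DMSO and 100% = wells lacking GSTO1-1 enzyme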
# TDP2 absorb: blocks human TDP2 phosphodiesterase activity; recombinant TDP2, T5PNP hydrolysis, p-nitrophenol absorbance 415 nm; inhibition, % at 12.8 µM; 0.34% of 370,000 active; AID 720702;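 active = inhibition above the mean of all tested compounds plus 3 SD, set per campaign, cut at about 25% in these data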;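 note: 0% = DMSO with enzyme and 100% = buffer with substrate but no TDP2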
#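 Incubation: 2 h at 37 °C; Test system: recombinant human TDP2; Quantity: enzyme 120 nM; Read-out basis: percent inhibition; Medium: 50 mM Tris-HCl pH 7.5 with Mg2+, KCl, DTT, BSA; Repeats: single replicate; Compound: 12.8 µM single point, 1% DMSO; Signal: epi absorbance; Reagent: 5 mM T5PNP chromogenic substrate; Benchmarks: no-enzyme high, DMSO-plus-enzyme low.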
# Apaf-1 inh: blocks human Apaf-1 apoptosome activity | O14727 | reconstituted apoptosome caspase-3 activity, DEVD-Rh110 fluorescence | inhibition, % at 20 µM | 0.71% of 330,000 active | AID 489030; active = inhibition of at least 40% at 20 µM;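 note: plate controls were DMSO wells for no effect and DEVD-CHO caspase inhibitor wells for full effect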
#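 Assay system – apoptosome proteins · Medium – Hepes buffer, pH 7.5 · Also added – cytochrome c with DEVD-Rh110 · Timing – 30 min compound preincubation, 50 min activation, room temperature · Detection – Rh110 fluorescence, excitation 480 nm, emission 540 nm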
# PRMT1 FP inh: PRMT1 (human) inhibition, primary screen | recombinant PRMT1, activity-based probe fluorescence polarization | 1.3% of 370,000 active | inhibition, % at 2.79 µM | Q99873;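 active = inhibition above about 21% made by adding two undisclosed values, limit read from the data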
# PAD4 inh: inhibitors of human PAD4; inhibition, % at 6.36 µM; AID 485272; Q9UM07; recombinant PAD4, RCA probe fluorescence polarization; 0.41% of 330,000 active;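 active = percent inhibition above a cutoff equal to the mean of all tested compounds plus 3 SD, cut at about 15% in these data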;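 note: 0% = PAD4 with RCA probe and DMSO and 100% = probe without PAD4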
# Target sequence (Q9UM07 whole entry, looked up): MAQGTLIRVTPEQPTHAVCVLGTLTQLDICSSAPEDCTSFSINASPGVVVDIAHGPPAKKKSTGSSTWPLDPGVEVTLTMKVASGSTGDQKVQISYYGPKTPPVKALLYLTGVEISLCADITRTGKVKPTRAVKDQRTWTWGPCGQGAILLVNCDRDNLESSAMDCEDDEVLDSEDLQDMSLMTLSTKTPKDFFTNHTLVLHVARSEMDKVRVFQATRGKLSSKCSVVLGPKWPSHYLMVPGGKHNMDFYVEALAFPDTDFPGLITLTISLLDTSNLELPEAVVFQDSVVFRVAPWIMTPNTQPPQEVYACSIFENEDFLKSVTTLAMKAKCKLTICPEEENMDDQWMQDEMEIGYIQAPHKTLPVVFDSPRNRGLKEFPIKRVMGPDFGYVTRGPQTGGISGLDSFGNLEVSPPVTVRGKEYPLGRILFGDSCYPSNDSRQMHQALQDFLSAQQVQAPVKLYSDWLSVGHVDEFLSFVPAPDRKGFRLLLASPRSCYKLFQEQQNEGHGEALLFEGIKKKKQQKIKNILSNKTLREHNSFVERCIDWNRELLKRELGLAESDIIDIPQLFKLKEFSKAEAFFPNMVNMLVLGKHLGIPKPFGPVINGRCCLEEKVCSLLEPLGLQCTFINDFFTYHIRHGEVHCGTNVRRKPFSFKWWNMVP
# GSTO1 confirm: GSTO1 (human) inhibition, confirmation; AID 2176; recombinant GSTO1, probe fluorescence polarization; 54% of 2,400 active; inhibition, % at 5.96 µM; shares compounds with GSTO1 inh;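 active = inhibition above the primary screen's cutoff, its mean inhibition plus 3 SD, cut at about 35% in these data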;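 note: loss of polarization as inhibitors block binding of rhodamine sulfonate ester activity probe; 0% = GSTO1 with DMSO and 100% = wells lacking GSTO1 enzyme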
# GSTO1 recomb ABPP: GSTO1 (human) inhibition by gel ABPP. shares compounds with GSTO1 inh. recombinant GSTO1, gel ABPP SE-Rh probe fluorescence. inhibition, % at 1 µM. 30% of 130 active. AID 463110;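 active = inhibition of the enzyme GSTO1 above about 75%, limit read from the data; inactive = inhibition below that limit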
# PAD4 confirm: confirmation of human PAD4 inhibitors; inhibition, % at 6.36 µM; recombinant PAD4, RCA probe fluorescence polarization; shares compounds with PAD4 inh; AID 488796; 28% of 1,200 active;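 active = mean inhibition across replicates above the hit cutoff set by the earlier primary screen, cut at about 15% in these data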;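 note: inhibitors block active-site labeling by the probe so polarization falls; 0% = PAD4 with probe and DMSO and 100% = probe without PAD4 enzyme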
# Apaf-1 inh conf: confirmation of Apaf-1 inhibitors; shares compounds with Apaf-1 inh; reconstituted apoptosome, caspase-3 DEVD-Rh110 fluorescence; inhibition, % at 20 µM; 25% of 1,800 active; AID 504614;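 active = mean inhibition of at least 40% at 20 µM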;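 note: plate controls were DMSO wells for no effect and DEVD-CHO caspase inhibitor control wells for full effect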
# Rh110 quench: counter-screen for Apaf-1 inhibitors: fluorescence interference; shares compounds with Apaf-1 inh; Rh110 fluorescence interference, quenched caspase reaction; activation (fluorescence interference), % at 20 µM; 1,800 tested, under 10 active; AID 504615;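 active = signal rise of 40% or more at 20 µM, treated as a fluorescence artifact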
# Fluor interf inh: Apaf-1 inhibitor counter-screen fluorescence artifact | IC50, µM | 460 tested, under 10 active | shares compounds with Apaf-1 inh | fluorescence interference counterscreen, Apaf-1 assay format; call rule not given here
# PRMT1 confirm: PRMT1 (human) inhibition, FP confirmation. inhibition, % at 2.79 µM. recombinant His-PRMT1, activity-based probe fluorescence polarization. 42% of 3,300 active. shares compounds with PRMT1 FP inh;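 active = mean inhibition across replicates above the hit cutoff derived for the earlier primary screen, cut at about 22% in these data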
# * marks the source's active call; other numbers are inactive results; . = not tested or not shown; + = active, no number.
SMILES,GSTO1 inh,TDP2 absorb,Apaf-1 inh,PRMT1 FP inh,PAD4 inh,GSTO1 confirm,Apaf-1 inh conf,Rh110 quench,others
Cc1cc(C)c(S(=O)(=O)/N=C2\C=C(Nc3ccc(C(=O)O)cc3)C(=O)c3ccccc32)c(C)c1,85*,84*,89*,14,53*,89*,92*,18,PAD4 confirm=40*;Fluor interf inh=>100
C[C@H](CO)N1C[C@H](C)[C@H](CN(C)Cc2ccc(Oc3ccccc3)cc2)Oc2cc(Br)ccc2S1(=O)=O,.,-10,.,3,.,.,.,.,
O=C1c2ccccc2-c2onc3ccc(NCc4ccco4)c1c23,100*,.,69*,.,89*,53*,30,-50,
COc1ccc(CC(=O)NCc2n[nH]c(=S)n2-c2ccccc2OC)cc1,3,0,3,-1,1,.,.,.,
O=C(CNC(=O)c1ccc(Cl)cc1)OCN1C(=O)c2ccccc2C1=O,.,-6,-2,-1,2,.,.,.,
COc1ccccc1N(O)C1CC(=O)N(c2ccc(Br)cc2)C1=O (stereo unspecified),51*,16,15,42*,-7,12,.,.,PRMT1 confirm=50*
c1coc(-c2nnc(-c3ccco3)nn2)c1,68*,10,84*,46*,-7,38*,58*,6,Fluor interf inh=>100
CCCCCCCCCCCCCCCC[n+]1ccccc1,.,3,.,-4,.,.,.,.,
Cc1ccc2c(c1)c(=O)c1c3n2CCN(C(=O)CCl)C3CC1 (stereo unspecified),66*,21,64*,10,30*,80*,18,-7,GSTO1 recomb ABPP=63;PAD4 confirm=-1
NC(CO)C(=O)NNCc1ccc(O)c(O)c1O (stereo unspecified),88*,-5,51*,30*,-11,72*,.,.,PRMT1 confirm=41*
C=CC(=O)Nc1cccc(Oc2nc(Nc3ccc(N4CCN(C)CC4)cc3OC)ncc2Cl)c1,.,1,.,-1,.,.,.,.,
CCCCC[n+]1ccn(C2=C([O-])c3ccccc3C(=O)/C2=N\S(=O)(=O)c2ccc(Cl)cc2)c1,66*,-1,70*,-1,-4,28,54*,9,Fluor interf inh=>100
O=S(=O)(c1ccc2nc(-c3ccco3)c(-c3ccco3)nc2c1)N1CCOCC1,48*,17,77*,52*,-5,21,.,.,PRMT1 confirm=69*
COc1ccc(N(C(=O)Cn2nnc(-c3ccc(Cl)cc3)n2)C(C(=O)NCC2CCCO2)c2ccc(C)cc2)cc1 (stereo unspecified),1,0,22,0,-7,.,.,.,
O=C1N(c2ccccc2)CCN1c1ccccc1,4,-2,-5,7,0,.,.,.,
CC(=O)Oc1cc2c(s1)CCN(C(C(=O)C1CC1)c1ccccc1F)C2 (stereo unspecified),.,-1,.,11,.,.,.,.,
O=C1c2ccccc2C(=O)c2[nH]c(=O)[nH]c21,64*,38*,80*,3,17*,62*,75*,-2,PAD4 confirm=2;Fluor interf inh=>100
O=C(N[C@H](Cc1ccccc1)C(=O)NC1CCCCC1)[C@H]1O[C@@H](n2ccc(=O)[nH]c2=O)[C@H](O)[C@@H]1O,.,8,.,4,.,.,.,.,
CC1=NN(c2ccccc2)C(=O)/C1=C\c1cn(CCC#N)nc1-c1ccc(Cl)cc1,53*,5,80*,0,19*,10,23,12,PAD4 confirm=6
O=C1C(Cl)=C(NCCN2CCCCC2)C(=O)c2ccccc21,71*,.,68*,.,-3,52*,79*,21,Fluor interf inh=>100
Oc1ccc(NCc2ccccc2OCc2ccccc2F)cc1,74*,16,92*,12,3,10,30,10,
COc1cc(/C=C2/C(=O)N(c3ccc(C)c(C)c3)N=C2C)cc([N+](=O)[O-])c1O,7,19,10,0,-6,.,.,.,
Cc1ccc(N2C(=O)CC(Sc3nc(-c4ccccc4)c4cc(Cl)ccc4n3)C2=O)c(C)c1 (stereo unspecified),3,11,14,-3,-2,.,.,.,
NC(=O)c1cc([N+](=O)[O-])ccc1NCc1ccc(N)cc1,2,-4,1,-3,2,.,.,.,
COCCCn1c(=NC(=O)c2ccncc2)c(C#N)cc2c(=O)n3cccc(C)c3nc21,-3,11,1,16,-2,.,.,.,
SMILES,GSTO1 inh,TDP2 absorb,Apaf-1 inh,PRMT1 FP inh,PAD4 inh,GSTO1 confirm,Apaf-1 inh conf,Rh110 quench,others
Nc1cc(C(F)(F)F)ccc1NCCc1ccccn1,8,1,3,3,-8,.,.,.,
NC1=NN(c2ccccc2)C(=O)C1,.,-5,.,-2,.,.,.,.,
CC(C)C(=O)N(c1cc2sc(=O)oc2c2ccccc12)S(=O)(=O)c1cccs1,85*,-5,26,81*,11,43*,.,.,PRMT1 confirm=22*
COc1cccc2c1C(=O)c1c(O)c3c(c(O)c1C2=O)C[C@](O)(C(C)=O)C[C@H]3O[C@@H]1C[C@@H](N)[C@@H](O)[C@@H](C)O1,48*,-4,21,+,73*,40*,.,.,PRMT1 confirm=149*
Cc1ccc(NC2=C/C(=N\S(=O)(=O)c3cccs3)c3ccccc3C2=O)c(C)c1,81*,.,95*,.,65*,89*,95*,-1,PAD4 confirm=56*;Fluor interf inh=>100
COc1ccccc1CNC(=O)CSC(=S)N1CCCC1,-1,14,1,13,0,.,.,.,
Cn1c(=O)c(NCCO)c2c3c(cccc31)C(=O)c1ccccc1-2,82*,11,-25,184*,134*,76*,.,.,PRMT1 confirm=184*
COC1=C[C@H](C(=O)NCc2ccc(Br)cc2)[C@H](C)[C@@H](c2ccccc2)CC1=O,.,-5,.,-1,.,.,.,.,
CCn1nc([N+](=O)[O-])c(C(C#N)c2nc3cc(C(F)(F)F)ccc3s2)c(Cl)c1=O (stereo unspecified),51*,22,7,28*,14,51*,.,.,PRMT1 confirm=31*

# Assay outcomes as filed in PubChem.
